Rows were chosen to be rich in hits. Some 2% of all compounds tested hit in one or more screens of this group.
LMPTP inh: blocks human LMPTP phosphatase. recombinant LMPTP-A, OMFP fluorogenic substrate, fluorescence intensity. inhibition, % at 20 µM. hit rate 0.22% among 360,000. P24666;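 active = compounds that cut the enzyme signal by at least half of the control window in the single-dose screen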;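 note: plate controls were DMSO wells with enzyme plus substrate for no effect and substrate without enzyme for full effect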
Target sequence (P24666 whole entry, looked up): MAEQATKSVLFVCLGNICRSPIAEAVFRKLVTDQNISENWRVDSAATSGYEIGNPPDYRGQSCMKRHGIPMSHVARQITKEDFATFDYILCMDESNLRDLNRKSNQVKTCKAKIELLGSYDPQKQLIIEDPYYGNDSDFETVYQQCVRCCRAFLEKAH
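Test system: LMPTP-A phosphatase enzyme. Amount: LMPTP-A at 0.625 nM final in the reaction. Reagent: OMFP substrate, 400 µM final. Times: 50 min at room temperature. Signal: endpoint fluorescence intensity from OMFP dephosphorylation. Read-out basis: % inhibition. Benchmarks: no-enzyme and uninhibited controls.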
STEP inh: inhibitors of human striatal-enriched phosphatase STEP. P54829. recombinant STEP, OMFP fluorogenic substrate, fluorescence. inhibition, % at 20 µM. hit rate 0.25% among 360,000;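 active = inhibition at 20 µM, scaled per plate between control wells, above about 37%, limit read from the data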;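 note: 0% = DMSO with enzyme and substrate and 100% = substrate only without enzyme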
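System: STEP phosphatase, cell-free reaction; Buffer or medium: Bis-Tris pH 6.0 buffer with DTT, detergent; Incubation: 20 min at room temperature, dark; Measured by: fluorescence, 480/540 nm.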
CSN inh: blocks human CSN-mediated cullin deneddylation. hit rate 0.38% among 360,000. Purified CSN, SCF-Nedd8-OG deneddylation, fluorescence polarization. AID 651999. inhibition, % at 12.5 µM. Q92905;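 active = pattern-corrected inhibition above about 35%, with an unprinted fluorescence ratio check between 0.5 and 1.5, limit read from the data, passing the limit was not always enough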;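 note: 0% = enzyme with substrate and 100% = substrate without enzyme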
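Assay system: purified human Csn5 enzyme expressed in HEK293T cells; measure: % inhibition; also added: SCFSkp2-Nedd8OG substrate at 10 nM final; technique: fluorescence polarization; times: reaction 90 min, room temperature; medium: Tris buffer pH 7.5, NaCl, DTT, Tween-20, trehalose, ovalbumin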
SUMO1 PPI mod: modulators of human SUMO1-mediated protein-protein interactions; P63165; inhibition, % at 20 µM; hit rate 0.33% among 360,000; SUMO1 binding to a labelled peptide, TR-FRET, 1 h; in the data active = inhibition above about 37%
Target sequence (P63165 whole entry, looked up): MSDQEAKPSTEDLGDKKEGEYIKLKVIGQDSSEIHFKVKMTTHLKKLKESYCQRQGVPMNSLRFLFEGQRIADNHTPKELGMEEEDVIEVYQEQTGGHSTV
DNMT1 inh: inhibitors of human DNMT1; hit rate 0.83% among 360,000; inhibition (reported as % activation of signal), % at 10 µM; DNMT1 molecular beacon, Hinp1I cleavage, fluorescence; in the data active = inhibition above about 50%
Scp-1 inhibitor: Scp-1 (human) phosphatase inhibition; Recombinant Scp1, phosphopeptide, malachite green phosphate absorbance; inhibition, % at 20 µM; hit rate 0.88% among 340,000;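 active = inhibition above about 50% at 20 µM, limit read from the data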;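 note: plate controls were DMSO wells with enzyme for no effect and wells lacking enzyme for full effect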
Target sequence (Q9GZU7 76-261 limits assumed): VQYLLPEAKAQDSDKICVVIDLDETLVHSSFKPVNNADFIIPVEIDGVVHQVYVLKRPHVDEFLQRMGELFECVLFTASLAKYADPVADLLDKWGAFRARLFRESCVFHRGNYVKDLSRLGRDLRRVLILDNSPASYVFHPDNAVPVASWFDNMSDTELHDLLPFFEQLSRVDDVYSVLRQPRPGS
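Material – SCP-1 phosphatase catalytic domain, residues 76-261 · Buffer or medium – Acidic Tris acetate buffer with magnesium and detergent · Also added – Phospho 17-mer peptide substrate · Compound – single 20 µM dose, 1% DMSO · Times – 45 min room-temperature reaction, 5 min colour, 30 min stabiliser · Technique – Phosphate-binding colour reagent, absorbance read at 630 nm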
Beacon interf DR: counter-screen for DNMT1 inhibitors: spectral interference, dose response; shares compounds with DNMT1 inh; molecular beacon fluorescence; AID 602382; IC50, µM; 200 tested, under 10 active; call rule not given here
DNMT1 inh conf: confirmation of human DNMT1 inhibitors | hit rate 8% among 2,300 | AID 602385 | DNMT1 molecular beacon HinP1I cleavage, fluorescence | shares compounds with DNMT1 inh | inhibition, % at 10 µM;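 active = average inhibition of at least 30% in the single-concentration confirmation test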
Beacon interf: counter-screen for DNMT1 inhibitors: spectral interference; shares compounds with DNMT1 inh; DNMT1 molecular beacon spectral interference counterscreen, fluorescence 485/520; activation (fluorescence interference), % at 10 µM; hit rate 1% among 2,300; AID 602387;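 active = activation of at least 30% at 10 µM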;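 note: DNMT1 catalytic domain with a HinP1I cleavage step and a FAM/dabcyl DNA beacon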
* = called active by the depositor; . = no result shown.

SMILES | LMPTP inh | STEP inh | CSN inh | SUMO1 PPI mod | DNMT1 inh | Scp-1 inhibitor | DNMT1 inh conf | Beacon interf | others
NNC(=O)c1nc[nH]c1C(=O)Nc1ccccc1 | -2.6 | 0.4 | 8.2 | 2.4 | 65.9* | -1.2 | 0.0 | 16.4
O=C(CNC(=O)c1ccc([N+](=O)[O-])cc1)N/N=C\c1ccc(OC(=O)c2ccccc2)cc1 | 2.2 | 1.1 | 13.8 | -6.5 | 85.3* | -4.8 | 38.3* | -0.1 | Beacon interf DR=>99
CCCCCn1c(N)c(-c2nc3ccccc3o2)c2c([N+](=O)[O-])nn(CC)c(=O)c21 | 55.9* | 37.5 | -10.4 | 11.1 | 95.2* | 102.0* | 2.3 | 0.9
O=C1CCC/C(=N/NC(=O)C2CCN(S(=O)(=O)c3cccs3)CC2)C1 | -0.9 | -2.6 | -2.4 | 0.5 | 70.8* | -6.7 | 0.8 | 4.1
C=CC[C@@H](CC(=O)N[C@@H](CO)Cc1ccccc1)C(=O)NC[C@@H](OC(=O)[C@@H](CC=C)Cc1ccc(F)cc1)c1ccccc1 | -4.9 | 1.1 | -1.9 | 3.1 | 66.1* | 0.6 | 1.8 | 3.9
C=CCC[C@H](Cc1ccc(F)cc1)C(=O)OC[C@H](Cc1c[nH]c2ccccc12)NC(=O)[C@H](CC=C)CC(=O)N(CCO)Cc1ccccc1 | 6.2 | 1.4 | 1.6 | 2.9 | -31.9 | -17.6 | . | .
O=C(NN1CCOCC1)c1cccc(COc2cccc(Br)c2)c1 | -0.5 | 0.8 | -8.8 | 0.0 | 5.9 | -1.1 | . | .
Cc1nn(-c2ccccc2)c(C)c1/C=N/n1c(-c2ccc(Cl)cc2)n[nH]c1=S | 2.1 | 4.1 | -13.7 | -2.4 | 57.4* | -2.7 | 1.4 | 1.6
O=C(COc1cccc(C(F)(F)F)c1)NCC(c1cccs1)N1CCOCC1 (stereo not drawn) | -1.3 | 1.8 | -5.1 | 0.7 | -4.3 | -0.7 | . | .
COc1ccc(-c2csc(NC(=O)c3c(C)noc3C)n2)cc1F | 0.8 | 1.4 | 6.0 | 5.8 | -0.2 | -2.0 | . | .
COc1cc(C)cc(C(=O)O)c1C1=C(O)c2cccc(O)c2C(=O)C1=O | 3.6 | 6.4 | 23.5 | 6.9 | 66.4* | 47.4 | 17.2 | -2.0
O=C(NCc1ccccn1)c1ccc2c(=O)n(CCc3ccccc3)c(=O)[nH]c2c1 | 0.2 | 0.6 | 0.6 | -3.6 | -2.8 | 27.3 | . | .
CC(/C=C1\SC(=S)N(CCC(=O)Nc2cccc(C(=O)O)c2)C1=O)=C\c1ccccc1 | 11.5 | 3.0 | 15.8 | 15.6 | 80.4* | -9.0 | 11.8 | 2.1
CCOC(=O)C1=C(C)N(C[C@@H]2CC[C@@H](Cc3ccc(-c4ccccc4)cc3)O2)C(=O)NC1c1ccc(SCc2ccco2)c([N+](=O)[O-])c1 (stereo partly drawn) | 5.9 | 0.9 | 18.7 | 6.2 | 94.3* | 35.4 | 6.2 | -4.4
Cc1ccc(OCC(=O)NCCCNC(=O)c2ccc(C)nc2)cc1 | -0.4 | 1.3 | 4.2 | -1.4 | -0.5 | -2.0 | . | .
Cc1ccc(S(=O)(=O)N2CCN(C(=O)c3cc4c(s3)CCCC4)CC2)cc1 | 3.2 | 1.9 | -1.7 | 1.4 | -3.3 | -7.2 | . | .
Cc1cc2nc(CN(C)C(=O)C3CCC(=O)N(C4CCCC4)C3)[nH]c2cc1C (stereo not drawn) | 35.0 | -0.5 | -0.7 | 4.3 | 73.1* | . | 0.4 | 4.4
COc1ccccc1CNC(=O)/C=C/c1ccc(Br)o1 | 46.0 | 4.9 | 33.7 | 72.2* | 90.7* | -0.7 | 4.8 | -0.6
O=C(O)C1CSC(c2ccco2)N1 (stereo not drawn) | 57.6* | 31.9 | 34.3 | 23.0 | 96.9* | 66.6* | 17.3 | -3.7
O=C(CCn1nc(-c2ccc(Cl)cc2)ccc1=O)N1CCN(c2ccccc2)CC1 | 0.8 | 1.4 | 2.2 | -11.2 | -2.1 | -10.1 | . | .
CC(C)CN(C(=O)COC(=O)CN1C(=O)c2ccccc2C1=O)c1c(N)n(Cc2ccccc2)c(=O)[nH]c1=O | 0.5 | -0.2 | -0.5 | -5.3 | 3.5 | 1.3 | . | .
CCCn1cnc2c(=O)oc3ccccc3c21 | -1.0 | -3.2 | -1.5 | -1.3 | -2.3 | -4.8 | . | .
COc1ccc(N(C(=O)c2cnccn2)C(C(=O)NC2CCCCC2)c2ccccc2)cc1 (stereo not drawn) | -1.2 | -4.2 | 0.0 | -0.3 | -0.6 | 3.1 | . | .
C=CCC[C@@H](Cc1ccc(F)cc1)C(=O)OC[C@@H](Cc1c[nH]c2ccccc12)NC(=O)[C@@H](CC=C)CC(=O)N[C@H](CO)Cc1ccccc1 | 59.8* | 2.0 | -0.5 | 7.8 | 74.2* | -11.0 | 9.9 | 9.0
N#CCN(C(=O)COC(=O)CCCNC(=O)c1ccc(Cl)cc1)c1ccccc1 | -0.3 | -1.6 | -1.7 | 3.8 | -0.4 | -4.6 | . | .
SMILES | LMPTP inh | STEP inh | CSN inh | SUMO1 PPI mod | DNMT1 inh | Scp-1 inhibitor | DNMT1 inh conf | Beacon interf | others
COC(=O)\C(C(C)=O)=C(/C=C/C=C/C=C/N(C)C)N(C)C | 0.9 | 10.2 | 16.9 | -2.0 | 108.5* | 74.0* | 37.1* | 19.1 | Beacon interf DR=>99
O=C(O)CN1C(=O)/C(=C\c2ccccc2OCc2ccc(Cl)cc2)SC1=S | 2.2 | 10.0 | 4.6 | -4.7 | 2.8 | 9.0 | . | .
CSc1nc(N)nc2c1ncn2CC(=O)NCC1CCCO1 (stereo not drawn) | -0.7 | -2.8 | 1.0 | 3.1 | 3.5 | -7.7 | . | .
COC(=O)C1CCN(S(=O)(=O)c2c(C)n(C)c(=O)n(C)c2=O)CC1 | -1.0 | 0.1 | 2.4 | 2.9 | -2.2 | -14.0 | . | .
CSc1nc(Sc2cccc(Cl)c2)c2ccccc2n1 | 0.8 | 1.8 | -0.8 | 2.1 | 86.8* | 2.6 | 6.6 | 4.1
C=CCC[C@@H](Cc1ccc(F)cc1)C(=O)OC[C@@H](Cc1c[nH]c2ccccc12)NC(=O)[C@H](CC=C)CC(=O)N[C@H](CO)Cc1ccccc1 | 1.4 | 2.7 | -2.9 | 4.7 | 70.6* | -8.2 | 0.4 | -3.2
Cc1ccc(NC(=O)C2CC(=O)N(C(C)C)C2)cc1C (stereo not drawn) | 0.6 | -0.1 | 5.1 | -0.5 | 0.3 | 2.4 | . | .
CCOc1ccc(S(=O)(=O)N2CN(c3cccc(C(C)=O)c3)c3nc4ccccc4nc32)cc1 | -0.5 | -0.9 | -2.6 | -0.1 | 6.7 | -4.7 | . | .
Oc1ccc2ccccc2c1-c1sc(Nc2ccccc2)n[n+]1-c1ccc(F)cc1 | 2.0 | -7.9 | -72.2 | -23.3 | 33.7 | -0.2 | . | .
C=CCN1C(=O)C(=O)N(Cc2nc3ccccc3s2)C1=O | -0.6 | -2.2 | 8.7 | 6.3 | -2.7 | -10.1 | . | .
O=C(Cc1ccccc1)Nc1cccc(N2CCCC2)c1 | 16.5 | -0.7 | 12.1 | -0.4 | 78.3* | -10.9 | 1.4 | 2.5
